Reference: ChEMBL document CHEMBL2321678, “Incorporation of non-natural amino acids improves cell permeability and potency of specific inhibitors of proteasome trypsin-like sites” (J Med Chem, 2013)
The source made the active and inactive calls. No cut-off for these calls is given here.

What was measured:
NCI-H929 [1] = experiment: Inhibition of cathepsin in human NCI-H929 cells assessed as hydrolysis of Z-FR-amc fluorogenic substrate after 6 hrs; assay type: cell-based
How it was run: (§1)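 NCI-H929 cells treated 6 h, washed and permeabilized on ice with 0.05% digitonin in Tris pH 7.5 sucrose buffer. Cytosol removed by centrifugation, then the pellet lysed in Bis-Tris pH 5.5/CHAPS buffer. Protein-normalized extract added to 40 µM Z-FR-amc in phosphate pH 6.0, EDTA, DTT. Fluorescence read continuously for 30 min; rate from slopes.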

[2] = Inhibition of trypsin-like activity of rabbit 26s proteasome beta 2 subunit assessed as hydrolysis of Ac-RLR-amc fluorogenic substrate preincubated for 30 mins followed by substrate addition measured for 30 mins by fluorescence plate reader analysis; set-up: species or system Oryctolagus cuniculus
How it was run: (§2)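 Purified rabbit-muscle 26S proteasome (final 3 µg/mL) preincubated 30 min with a range of inhibitor concentrations. Slopes expressed as % of mock; IC50 by four-parameter least-squares fit.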

[3] = Inhibition of chymotrypsin-like activity of rabbit 26s proteasome beta 5 subunit assessed as hydrolysis of Suc-LLVY-amc fluorogenic substrate preincubated for 30 mins followed by substrate addition measured for 30 mins by fluorescence plate reader analysis; set-up: species or system Oryctolagus cuniculus; how it was run: as §2
[4] = Inhibition of caspase-like activity of rabbit 26s proteasome beta 1 subunit assessed as hydrolysis of Acn-LPnLD-amc fluorogenic substrate preincubated for 30 mins followed by substrate addition measured for 30 mins by fluorescence plate reader analysis; set-up: species or system Oryctolagus cuniculus; how it was run: as §2
[5] = Inhibition of chymotrypsin-like activity of yeast 20s proteasome beta 5 subunit assessed as hydrolysis of Suc-LLVY-amc fluorogenic substrate after 15 mins by fluorescence spectrophotometry; set-up: species or system Saccharomyces cerevisiae
Oryctolagus cuniculus = species on record: Oryctolagus cuniculus; experiment: Selectivity ratio of IC50 for chymotrypsin-like activity of rabbit 26s proteasome beta 5 subunit to IC50 for trypsin-like activity of rabbit 26s proteasome beta 2 subunit
How it was run: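 Purified rabbit-muscle 26S proteasome (final 3 µg/mL) preincubated 30 min with a range of inhibitor concentrations. […] Amc release read continuously for 30 min (ex 380/em 460 nm). Slopes expressed as % of mock; IC50 by four-parameter least-squares fit.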

RPMI-8226 [6] = experiment: Potentiation of NC-022-induced sensitization of human RPMI8226 cells to Carfilzomib assessed as cell viability at 10 uM after 48 hrs; assay type: functional, cell-based
RPMI-8226 [7] = experiment: Sensitization of human RPMI8226 cells to Carfilzomib assessed as cell viability at 10 uM after 48 hrs; assay type: functional, cell-based
Saccharomyces cerevisiae = experiment: Inhibition of caspase-like activity of yeast 20s proteasome beta 1 subunit assessed as hydrolysis of […] fluorogenic substrate at 200 uM after 15 mins by fluorescence spectrophotometry
How it was run: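 Yeast 20S core particle (0.10 nM) preincubated 15 min with inhibitor, which stays present during the assay. Substrate ZLLE-amc for caspase-like sites, 250 µM, in 20 mM Tris, 0.01% SDS, pH 7.5. Hydrolysis monitored for 1 h at room temperature (ex 360/em 460 nm).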

RPMI-8226 [8] = experiment: Sensitization of human RPMI8226 cells to Carfilzomib assessed as cell viability at 27 uM after 47 hrs; assay type: functional, cell-based
RPMI-8226 [9] = experiment: Sensitization of human RPMI8226 cells to Carfilzomib assessed as cell viability at 1 uM after 47 hrs; assay type: functional, cell-based
NCI-H929 [10] = experiment: Partial inhibition of cathepsin in human NCI-H929 cells assessed as hydrolysis of Z-FR-amc fluorogenic substrate after 6 hrs; assay type: cell-based; how it was run: as §1
RPMI-8226 [11] = experiment: Sensitization of human RPMI8226 cells to Bortezomib assessed as cell viability at 1 uM after 47 hrs; assay type: functional, cell-based
How it was run: (§3)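 RPMI-8226 grown in RPMI-1640 with 10% FBS, penicillin, streptomycin and plasmocin, 5% CO2. For sensitization, cells exposed to bortezomib for 1 h, then 47 h with the trypsin-site inhibitor (1 µM). Viability by Alamar Blue dye conversion; mean ± SEM of three biological replicates.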

RPMI-8226 [12] = experiment: Cytotoxicity against human RPMI8226 cells; assay type: functional, cell-based; how it was run: as §3
[13] = molecular target: Proteasome Macropain subunit (Homo sapiens) (UniProt P49721); experiment: Inhibition of trypsin-like activity of proteasome beta 2 subunit in HEK-293T cell lysates after 1 hr by SDS-PAGE analysis
How it was run: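 Then 1 h at 37 °C with BODIPY-TMR-Ahx3L3-vs or BODIPY-TMR-epoxomicin (0.5 µM). Samples run on 12.5% SDS-PAGE; β2/β5 band fluorescence taken relative to mock. Three independent experiments; IC50 fitted.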

Homo sapiens = species on record: Homo sapiens; experiment: Selectivity ratio of IC50 for chymotrypsin-like activity of human proteasome beta 5 subunit to IC50 for trypsin-like activity of human proteasome beta 2 subunit
[14] = molecular target: T1, Proteasome Macropain subunit MB1 (Homo sapiens, UniProt P28074); experiment: Inhibition of chymotrypsin-like activity of proteasome beta 5 subunit in HEK-293T cell lysates using BODIPY-BODIPY-TMR-epoxomicin as probe after 1 hr by SDS-PAGE analysis
T1 sequence (P28074 whole entry): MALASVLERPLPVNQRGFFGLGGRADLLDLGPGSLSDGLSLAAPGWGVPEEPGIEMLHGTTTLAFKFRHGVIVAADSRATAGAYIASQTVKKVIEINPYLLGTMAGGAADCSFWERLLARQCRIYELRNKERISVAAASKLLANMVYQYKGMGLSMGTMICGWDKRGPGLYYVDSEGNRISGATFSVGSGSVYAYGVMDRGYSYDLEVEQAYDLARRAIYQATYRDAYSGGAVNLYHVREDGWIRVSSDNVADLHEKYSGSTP
How it was run: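 Then 1 h at 37 °C with BODIPY-TMR-Ahx3L3-vs or BODIPY-TMR-epoxomicin (0.5 µM). Three independent experiments; IC50 fitted.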

Sequence of Proteasome Macropain subunit (Homo sapiens) (P49721 whole entry): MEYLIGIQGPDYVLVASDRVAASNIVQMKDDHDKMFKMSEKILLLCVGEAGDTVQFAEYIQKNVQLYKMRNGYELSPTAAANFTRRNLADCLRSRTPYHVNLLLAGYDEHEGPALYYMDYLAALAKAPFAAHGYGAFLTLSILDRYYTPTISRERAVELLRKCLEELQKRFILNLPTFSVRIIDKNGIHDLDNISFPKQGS

CC(C)C[C@H](NC(=O)[C@H](Cc1ccc(CN)cc1)NC(=O)[C@H](Cc1ccccc1)N=[N+]=[N-])C(=O)N[C@H](/C=C/S(C)(=O)=O)Cc1ccc(CN)cc1
inhibition (NCI-H929 [1]): Active | IC50 [2]: 6.6 nM | IC50 [3]: 8900 nM

CC(C)C[C@H](NC(=O)[C@H](Cc1ccncc1)NC(=O)[C@H](Cc1ccccc1)N=[N+]=[N-])C(=O)N[C@H](/C=C/S(C)(=O)=O)Cc1ccc(CN)cc1
inhibition (NCI-H929 [1]): Active | IC50 [2]: 12 nM | IC50 [4]: 30000 nM

Cc1c(O)cccc1C(=O)N[C@H](C(=O)N[C@@H](CO)C(=O)N[C@H](/C=C/S(C)(=O)=O)Cc1ccc(CN)cc1)C(C)C
inhibition (NCI-H929 [1]): inactive | IC50 [4]: 21000 nM | IC50 [5]: 19300 nM

CC(C)C[C@H](NC(=O)[C@H](Cc1ccccc1)N=[N+]=[N-])C(=O)N[C@@H](CC(C)C)C(=O)N[C@H](/C=C/S(C)(=O)=O)CCCCN
IC50 [2]: 740 nM | IC50 [3]: 22000 nM | IC50 [4]: > 30000 nM

CC(C)C[C@H](NC(=O)[C@H](Cc1ccccc1)N=[N+]=[N-])C(=O)N[C@@H](CC(C)C)C(=O)N[C@@H](Cc1ccc(N)cc1)C(=O)[C@@]1(C)CO1
Ratio IC50 (Oryctolagus cuniculus): 0.0056 | IC50 [2]: 1800 nM | IC50 [3]: 10 nM | IC50 [4]: > 30000 nM

CCOC(=O)[C@H]1O[C@@H]1C(=O)N[C@@H](CC(C)C)C(=O)NCCC(C)C
Activity (RPMI-8226 [6]): inactive | Activity (RPMI-8226 [7]): inactive

CC(C)C[C@H](NC(=O)[C@H](Cc1ccccc1)N=[N+]=[N-])C(=O)N[C@@H](CC(C)C)C(=O)N[C@H](/C=C/S(C)(=O)=O)Cc1ccc(CN)cc1
inhibition (Saccharomyces cerevisiae): inactive | Activity (RPMI-8226 [8]): Active | Activity (RPMI-8226 [9]): Active | inhibition (NCI-H929 [10]): Active | Activity (RPMI-8226 [11]): Active | Activity (RPMI-8226 [12]): inactive

CC1=CC(C)=[N+]2C1=C(CCCCc1cn([C@@H](Cc3ccccc3)C(=O)N[C@@H](Cc3ccc(CN)cc3)C(=O)N[C@@H](CC(C)C)C(=O)N[C@H](/C=C/S(C)(=O)=O)Cc3ccc(CN)cc3)nn1)c1c(C)cc(C)n1[B-]2(F)F
inhibition [13]: inactive

CC(C)C[C@@H](/C=C/S(C)(=O)=O)NC(=O)[C@H](CC(C)C)NC(=O)[C@H](Cc1ccc(CN)cc1)NC(=O)[C@H](Cc1ccccc1)N=[N+]=[N-]
Ratio IC50 (Homo sapiens): 2.5 | IC50 [14]: 480 nM | Ratio IC50 (Oryctolagus cuniculus): 0.057 | IC50 [2]: 180 nM | IC50 [3]: 10 nM

CC(C)C[C@H](NC(=O)[C@H](Cc1ccc(CN)cc1)NC(=O)[C@H](Cc1ccccc1)N=[N+]=[N-])C(=O)N[C@H](/C=C/S(C)(=O)=O)Cc1ccncc1
Ratio IC50 (Homo sapiens): 6.5 | IC50 [14]: 2400 nM | Ratio IC50 (Oryctolagus cuniculus): 9.1 | IC50 [2]: 45 nM | IC50 [3]: 410 nM | IC50 [4]: > 30000 nM

CC(=O)N[C@@H](CC(C)C)C(=O)N[C@@H](CC(C)C)C(=O)N[C@@H](CCCNC(=N)N)C(=O)[C@@]1(C)CO1
IC50 [2]: 1000 nM | IC50 [3]: > 30000 nM | IC50 [4]: > 30000 nM
